Here are results for 29 compounds from ChEMBL document CHEMBL1138302, “Diaryl dihydropyrazole-3-carboxamides with significant in vivo antiobesity activity related to CB1 receptor antagonism: synthesis, biological evaluation, and molecular modeling in the homology model” (J Med Chem, 2007).

Structures are written as SMILES. Activity calls are given as the source filed them. No cut-off for these calls is given here.

For one experiment, the system named is Rattus norvegicus. Kind of experiment: Inhibition of sucrose intake in Zucker fa/fa rat at 10 mg/kg, po after 4 hrs. The format is functional.
Conditions: not given
The method, boiled down: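 Female Zucker fa/fa rats (10-12 weeks, 300-350 g) trained six consecutive days on 5% sucrose with food and water withdrawn; day 7 randomized (n=6), dosed orally 10 mg/kg in 0.5% carboxymethylcellulose (2 mL/kg), exposed to sucrose 1 h later for 4 h. Consumption measured; % inhibition vs vehicle control; one-way ANOVA with Dunnett's test.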
What is called Inhibition is the percentage by which the read-out fell short of the control. Read a high Inhibition as a response far below the control. For `O=C(NN1CCOCC1)C1=NN(c2ccc(Cl)cc2Cl)C(c2ccc(Cl)cc2)C1.O=C(O)C(=O)O` (stereo unspecified), the Inhibition amounted to 20.4%.

Compound `CS(=O)(=O)O.O=C(NN1CCOCC1)C1=NN(c2ccc(Cl)cc2Cl)C(c2ccc(Cl)cc2)C1` (stereo unspecified) showed an Inhibition of 19.2%.

For `O=C(NN1CCOCC1)C1=NN(c2ccc(Cl)cc2Cl)C(c2ccc(Cl)cc2)C1.O=S(=O)(O)c1ccccc1` (single isomer, unassigned; 33), the Inhibition is listed as 17.1%.

As to `O=C(NN1CCOCC1)C1=NN(c2ccc(Cl)cc2Cl)C(c2ccc(Cl)cc2)C1` (stereo unspecified), the Inhibition was 34.2%.

The experiment is the same for the next values; noted with them: 10 mg/kg.
In turn, `Cl.O=C(NN1CCOCC1)C1=NN(c2ccc(Cl)cc2Cl)C(c2ccc(Cl)cc2)C1` (racemic; form 1) gave an Inhibition of 34.5%.

Compound `Cl.O=C(NN1CCOCC1)C1=NN(c2ccc(Cl)cc2Cl)C(c2ccc(Cl)cc2)C1` (single isomer, unassigned; 27) came in with an Inhibition of 30.1%.

Regarding `Cl.O=C(NN1CCOCC1)C1=NN(c2ccc(Cl)cc2Cl)C(c2ccc(Cl)cc2)C1` (stereo in doubt; 29), the Inhibition is reported as 42.2%.

The experiment is the same for the next values; noted with them: Rattus norvegicus, Zucker, po, 4 h.
As usually defined, the inhibition in vivo is the change of the read-out against control, counted positive when it falls. A low value points to little suppression. On to `O=C(NN1CCOCC1)C1=NN(c2ccc(Cl)cc2Cl)C(c2ccc3c(c2)OCO3)C1` (stereo unspecified), for which 10 mg/kg produced 17% inhibition in vivo.

`O=C(NN1CCOCC1)C1=NN(c2ccc(Cl)cc2Cl)C(c2ccco2)C1` (stereo unspecified) showed an inhibition in vivo at 10 mg/kg of 15.1%.

Compound `O=C(NN1CCOCC1)C1=NN(c2ccccc2)C(c2ccc(Cl)cc2)C1` (stereo unspecified) came in with an inhibition in vivo at 10 mg/kg of 0.5%.

In turn, `O=C(NN1CCCC1)C1=NN(c2ccc(Cl)cc2Cl)C(c2ccc(Cl)cc2)C1` (stereo unspecified) registered an inhibition in vivo at 10 mg/kg of 2.5%.

Turning to `O=C(NN1CCOCC1)C1=NN(c2ccccc2)C(c2ccccc2)C1` (stereo unspecified), the inhibition in vivo at 10 mg/kg stood at 11.9%.

Turning to `CN1CCN(NC(=O)C2=NN(c3ccc(Cl)cc3Cl)C(c3ccc(Cl)cc3)C2)CC1` (stereo unspecified), the inhibition in vivo at 10 mg/kg stood at 22.6%.

`COc1ccc(C2CC(C(=O)NN3CCOCC3)=NN2c2ccc(Cl)cc2Cl)cc1` (stereo unspecified) displayed an inhibition in vivo at 10 mg/kg of 9.4%.

As to `O=C(NN1CCCCCC1)C1=NN(c2ccc(Cl)cc2Cl)C(c2ccc(Cl)cc2)C1` (stereo unspecified), the inhibition in vivo at 10 mg/kg is 8.4%.

`O=C(NN1CCOCC1)C1=NN(c2ccc(Cl)cc2Cl)C(c2ccc(Cl)s2)C1` (stereo unspecified) gave an inhibition in vivo at 10 mg/kg of 16.7%.

As for `O=C(NN1CCCCC1)C1=NN(c2ccc(Cl)cc2Cl)C(c2ccc(Cl)cc2)C1` (stereo unspecified), testing at 10 mg/kg gave an inhibition in vivo of 23.6%.

On to `O=C(NN1CCOCC1)C1=NN(c2ccc(Cl)cc2Cl)C(c2cccs2)C1` (stereo unspecified), for which the inhibition in vivo at 10 mg/kg was found to be 3%.

In turn, `O=C(NN1CCOCC1)C1=NN(c2ccc(Cl)cc2Cl)C(c2ccc(Br)cc2)C1` (stereo unspecified) displayed an inhibition in vivo at 10 mg/kg of 24.2%.

In turn, `CCCCCc1ccc(C2CC(C(=O)NN3CCOCC3)=NN2c2ccc(Cl)cc2Cl)cc1` (stereo unspecified) showed an inhibition in vivo at 10 mg/kg of 13.1%.

Compound `O=C(NN1CCOCC1)C1=NN(c2ccc(Cl)cc2)C(c2ccc(Cl)cc2)C1` (stereo unspecified) gave an inhibition in vivo at 10 mg/kg of 8.1%.

For `O=C(NN1CCOCC1)C1=NN(c2ccc(Cl)cc2)C(c2ccccc2)C1` (stereo unspecified), the inhibition in vivo at 10 mg/kg turned out to be 5.6%.

In turn, `O=C(NN1CCOCC1)C1=NN(c2ccc(Cl)cc2Cl)C(c2cccnc2)C1` (stereo unspecified) yielded an inhibition in vivo at 10 mg/kg of 4%.

`CCCCOc1ccc(C2CC(C(=O)NN3CCOCC3)=NN2c2ccc(Cl)cc2Cl)cc1` (stereo unspecified) yielded an inhibition in vivo at 10 mg/kg of 18.1%.

`O=C(NN1CCOCC1)C1=NN(c2ccc(Cl)cc2Cl)C(c2ccccc2)C1` (stereo unspecified) returned an inhibition in vivo at 10 mg/kg of 31.9%.

`O=C(NN1CC2CCCC2C1)C1=NN(c2ccc(Cl)cc2Cl)C(c2ccc(Cl)cc2)C1` (stereo unspecified) came in with an inhibition in vivo at 10 mg/kg of 3.6%.

Turning to `Cc1ccc(C2CC(C(=O)NN3CCOCC3)=NN2c2ccc(Cl)cc2Cl)s1` (stereo unspecified), 10 mg/kg produced 9.3% inhibition in vivo.

In another experiment the test system is Rattus norvegicus. As to the kind of experiment: Inhibition of body weight gain in Zucker fa/fa rat at 10 mg/kg, po.
Conditions: not given
On the set-up: dose 10 mg/kg. It is filed as functional, organism-based. The method, boiled down:
(§1)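 Individually housed female obese Zucker fa/fa rats, groups of six, dosed orally daily 1 h before dark phase for 60 days; body weight recorded daily. Day 61 morning retro-orbital blood drawn and serum triglyceride measured by colorimetric kit. One-way ANOVA with Dunnett's test versus control.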
Turning to `O=C(NN1CCOCC1)C1=NN(c2ccc(Cl)cc2Cl)C(c2ccc(Cl)cc2)C1` (racemic; form 2), the result was Active.

As for `O=C(NN1CCOCC1)C1=NN(c2ccc(Cl)cc2Cl)C(c2ccc(Cl)cc2)C1` (single isomer, unassigned; 30), the result was Active.

In a further experiment the test system is Rattus norvegicus. Kind of experiment: Reduction in serum triglyceride level in Zucker fa/fa rat at 10 mg/kg, po after 60 days. It is filed as functional, organism-based. On the set-up: dose 10 mg/kg.
Conditions: not given
The method, boiled down: as §1
On to `O=C(NN1CCOCC1)C1=NN(c2ccc(Cl)cc2Cl)C(c2ccc(Cl)cc2)C1` (racemic; form 2), for which the outcome was Active.

Turning to `O=C(NN1CCOCC1)C1=NN(c2ccc(Cl)cc2Cl)C(c2ccc(Cl)cc2)C1` (single isomer, unassigned; 30), the result was Active.
